The source of these data is ChEMBL document CHEMBL1136274 (Bioorg Med Chem Lett, 2003).

Test [1] has as its target T1, Sphingosine 1-phosphate receptor 2 (Homo sapiens, UniProt O95136). Nature of the test: In vitro binding affinity towards human Sphingosine 1-phosphate receptor 2 expressed in HEK293T cells using [gamma-35S]-GTP as radioligand; Not active. In kind it is cell-based. As to conditions: hek-293t; call rule not given here.
For test [2], the target named is T2, Sphingosine 1-phosphate receptor 1 (Homo sapiens, UniProt P21453). Nature of the test: In vitro binding affinity towards human Sphingosine 1-phosphate receptor 1 expressed in HEK293T cells using [gamma-35S]-GTP as radioligand. It counts as cell-based, HEK-293T.
T2 sequence (P21453 whole entry): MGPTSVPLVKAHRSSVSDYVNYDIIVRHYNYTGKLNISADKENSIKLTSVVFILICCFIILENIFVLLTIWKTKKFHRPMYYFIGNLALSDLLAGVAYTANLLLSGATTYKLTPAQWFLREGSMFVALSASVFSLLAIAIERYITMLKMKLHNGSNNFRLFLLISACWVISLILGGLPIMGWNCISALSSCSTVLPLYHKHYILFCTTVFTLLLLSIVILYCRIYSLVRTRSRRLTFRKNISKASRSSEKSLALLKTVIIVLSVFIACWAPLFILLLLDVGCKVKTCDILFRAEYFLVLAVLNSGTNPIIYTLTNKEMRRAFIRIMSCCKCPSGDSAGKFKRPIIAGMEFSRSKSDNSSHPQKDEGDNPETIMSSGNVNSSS
For test [3], the target named is T3, Sphingosine 1-phosphate receptor 3 (Homo sapiens, UniProt Q99500). Nature of the test: In vitro binding affinity towards human S1P3 receptor expressed in HEK293T cells using [gamma-35S]-GTP as radioligand. In kind it is cell-based, HEK-293T.
T3 sequence (Q99500 whole entry): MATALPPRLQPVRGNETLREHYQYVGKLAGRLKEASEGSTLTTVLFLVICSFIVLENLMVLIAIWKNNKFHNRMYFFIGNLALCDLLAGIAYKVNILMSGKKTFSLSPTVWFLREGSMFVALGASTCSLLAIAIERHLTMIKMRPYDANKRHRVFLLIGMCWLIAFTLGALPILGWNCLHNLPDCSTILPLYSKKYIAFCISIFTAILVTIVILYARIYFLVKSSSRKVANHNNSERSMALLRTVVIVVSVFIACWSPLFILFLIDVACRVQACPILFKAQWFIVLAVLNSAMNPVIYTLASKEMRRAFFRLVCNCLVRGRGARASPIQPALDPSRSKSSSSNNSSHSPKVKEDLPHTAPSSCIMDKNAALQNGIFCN
For test [4], the target named is Sphingosine 1-phosphate receptor 5 (Homo sapiens, UniProt Q9H228). Nature of the test: In vitro binding affinity towards human Sphingosine 1-phosphate receptor 5 expressed in HEK293T cells using [gamma-35S]-GTP as radioligand. It counts as cell-based, HEK-293T.
Sphingosine 1-phosphate receptor 5, sequence (Q9H228 whole entry): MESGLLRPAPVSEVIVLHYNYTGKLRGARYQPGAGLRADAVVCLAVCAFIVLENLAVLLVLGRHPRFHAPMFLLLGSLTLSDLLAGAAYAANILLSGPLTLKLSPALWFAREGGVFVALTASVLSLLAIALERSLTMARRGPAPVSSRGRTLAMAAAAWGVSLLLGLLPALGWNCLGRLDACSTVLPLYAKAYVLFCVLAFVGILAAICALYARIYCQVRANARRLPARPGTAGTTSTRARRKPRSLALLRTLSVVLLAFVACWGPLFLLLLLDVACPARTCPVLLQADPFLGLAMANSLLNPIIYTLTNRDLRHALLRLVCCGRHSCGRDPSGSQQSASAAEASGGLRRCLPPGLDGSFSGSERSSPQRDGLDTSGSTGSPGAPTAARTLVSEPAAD
For test [5], the target named is T3, Sphingosine 1-phosphate receptor 3. Nature of the test: In vitro binding affinity towards human Sphingosine 1-phosphate receptor 3 expressed in HEK293T cells using [gamma-35S]-GTP as radioligand; Not active. As to conditions: hek-293t. In kind it is cell-based.
Test [6] concerns the target T4, Sphingosine 1-phosphate receptor 4 (Homo sapiens, UniProt O95977).
T4 sequence (O95977 whole entry): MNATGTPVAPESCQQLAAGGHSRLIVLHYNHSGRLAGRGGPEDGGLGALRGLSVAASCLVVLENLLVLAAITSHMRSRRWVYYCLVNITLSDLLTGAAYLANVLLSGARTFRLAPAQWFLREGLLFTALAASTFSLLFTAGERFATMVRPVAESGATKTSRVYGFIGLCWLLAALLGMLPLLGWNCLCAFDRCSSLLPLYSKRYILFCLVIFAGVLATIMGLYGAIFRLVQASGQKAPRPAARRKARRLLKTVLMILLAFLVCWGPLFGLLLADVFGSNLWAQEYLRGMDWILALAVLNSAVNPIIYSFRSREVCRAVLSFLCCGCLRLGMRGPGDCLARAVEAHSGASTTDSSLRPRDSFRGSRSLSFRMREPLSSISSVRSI
Nature of the test: In vitro binding affinity towards human Sphingosine 1-phosphate receptor 4 expressed in HEK293T cells using [gamma-35S]-GTP as radioligand. It counts as cell-based, HEK-293T.

Test [7] addresses T1, Sphingosine 1-phosphate receptor 2. Nature of the test: In vitro binding affinity towards human Sphingosine 1-phosphate receptor 2 expressed in HEK293T cells using [gamma-35S]-GTP as radioligand. It counts as cell-based, HEK-293T.
The target of test [8] is T3, Sphingosine 1-phosphate receptor 3. Nature of the test: In vitro binding affinity towards human Sphingosine 1-phosphate receptor 3 expressed in HEK293T cells using [gamma-35S]-GTP as radioligand. In kind it is cell-based, HEK-293T.
For test [9] the target is unchanged. Nature of the test: In vitro binding affinity towards human Sphingosine 1-phosphate receptor 3 expressed in HEK293T cells using [gamma-35S]-GTP as radioligand (Experiment 2). It counts as cell-based, HEK-293T. The method, boiled down:
(§1)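 Membranes were incubated with test lipid in pH 7.5 buffer (HEPES 50 mM, NaCl 100 mM, MgCl2 5 mM) containing saponin, GDP and 0.1 nM [γ-35S]GTP for 30 min at 30 °C. Bound label was separated by GF/C filtration and counted by scintillation. EC50 is the mean of three experiments.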

The target of test [10] is T4, Sphingosine 1-phosphate receptor 4. Nature of the test: In vitro binding affinity towards human Sphingosine 1-phosphate receptor 4 expressed in HEK293T cells using [gamma-35S]-GTP as radioligand (Experiment 2). It counts as cell-based, HEK-293T. The procedure, abridged:
as §1

The target in test [11] is T2, Sphingosine 1-phosphate receptor 1. Nature of the test: In vitro binding affinity towards human Sphingosine 1-phosphate receptor 1 expressed in HEK293T cells using [gamma-35S]-GTP as radioligand. (Experiment 2). In kind it is cell-based, HEK-293T. The method, boiled down:
as §1

T1 sequence (O95136 whole entry): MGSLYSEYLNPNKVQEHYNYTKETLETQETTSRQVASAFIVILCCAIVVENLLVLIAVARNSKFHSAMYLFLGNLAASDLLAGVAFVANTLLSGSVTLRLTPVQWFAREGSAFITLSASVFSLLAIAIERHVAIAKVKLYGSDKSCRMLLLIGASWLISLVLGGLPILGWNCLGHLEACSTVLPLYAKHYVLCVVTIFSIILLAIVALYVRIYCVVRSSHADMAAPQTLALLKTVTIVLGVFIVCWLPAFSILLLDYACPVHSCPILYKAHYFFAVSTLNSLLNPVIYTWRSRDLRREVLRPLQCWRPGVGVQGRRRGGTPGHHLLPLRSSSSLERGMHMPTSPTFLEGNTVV

The term EC50 denotes the concentration needed to bring the measured effect to its halfway point. A lower EC50 goes with an effect from little substance. For `CCCCCCCCc1ccc(NC(=O)[C@@H](N)COP(=O)(O)O)cc1.O=C(O)C(F)(F)F`, the EC50 result is “Not Active” in test [1], 82 nM in [2] and 1500 nM in test [3].
Take `CCCCCCc1ccc(NC(=O)[C@@H](N)COP(=O)(O)O)cc1.O=C(O)C(F)(F)F`: the EC50 is 55 nM in test [4]; “Not Active” in test [5]; 1500 nM in test [6]; “Not Active” in test [1]; 550 nM in [2].
Turning to `CCCCCCCCCCCCCCCCNC(=O)[C@@H](N)COP(=O)(O)O`, the EC50 in test [7] was over 5000 nM.
As to `CCCCCCCCCCc1ccc(NC(=O)[C@H](N)COP(=O)(O)O)cc1.O=C(O)C(F)(F)F`, the EC50 in test [8] is 89 nM; in test [4], 41 nM; in test [6], 450 nM; in test [1], “Not Active”; in test [2] it was 8.6 nM.
Regarding `CCCCCCCCCCCCCCNC(=O)[C@@H](N)COP(=O)(O)O`, the EC50 in test [8] turned out to be 862 nM; in [4], 1610 nM; in test [7], 2680 nM; in [2] it was 397 nM.
Consider `CCCCCCCCCCCCC/C=C/[C@@H](O)[C@@H](N)COP(=O)(O)O`, for which the EC50 came to 8.7 nM in [9], 270 nM in [10] and 4.5 nM in test [11].
`CCCCCCCCCCCCCCNC(=O)[C@H](N)COP(=O)(O)O` registered an EC50 in test [4] of over 5000 nM.
Regarding `CCCCCCc1ccc(NC(=O)[C@H](N)COP(=O)(O)O)cc1.O=C(O)C(F)(F)F`, the EC50 was 43 nM in test [4]; “Not Active” in test [5]; 880 nM in test [6]; “Not Active” in test [1]; 260 nM in [2].
Take `CCCCCCCCCCCCc1ccc(NC(=O)[C@H](N)COP(=O)(O)O)cc1.O=C(O)C(F)(F)F`: the EC50 in [8] was 740 nM; in [4], 160 nM; in test [6], 1400 nM; in [1] it was “Not Active”; in test [2], 130 nM.
Turning to `CCCCCCCCc1ccc(NC(=O)[C@H](N)COP(=O)(O)O)cc1.O=C(O)C(F)(F)F`, the EC50 is 450 nM in [8], “Not Active” in test [1] and 58 nM in [2].
